Experimental data from ChEMBL document CHEMBL3351487, “Synthesis, molecular docking and anti-mycobacterial evaluation of new imidazo[1,2-a]pyridine-2-carboxamide derivatives” (Eur J Med Chem, 2015).
In brackets after ≈: the same amount, converted by molar mass.

Experiments:
[1] = tested on: Mycobacterium tuberculosis; assay: Antimycobacterial activity against Mycobacterium tuberculosis H37Rv ATCC 27294 after 7 days by MABA method; assay type: functional; settings: H37Rv ATCC 27294, 168 h
How it was run: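 Inoculum from fresh LJ culture resuspended in 7H9-S (7H9 broth, 0.1% casitone, 0.5% glycerol, OADC), adjusted to McFarland No. 1 and diluted 1:20. Drug stocks diluted in 7H9-S to four-fold the highest final concentration. Plates sealed and incubated at 37 °C in normal atmosphere for 7 days, then alamar blue added.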

[2] = Cytotoxicity against HEK293T cells assessed as inhibition of cell growth at 50 ug/mL after 72 hrs by MTT assay; assay type: cell-based, HEK-293T; settings: human, read-out: GI
How it was run: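 HEK-293T cells exposed to each compound at one concentration (50) for 72 h. Viability was read from cellular conversion of MTT to formazan using a non-radioactive cell proliferation kit, and the result is given as percentage inhibition of cells.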

Row | SMILES | MIC [1] [µg/mL] | inhibition at 72 h, 50 ug/mL [2] [%] | MIC50 [1] [nM]
1 | O=C(O)CCc1ccc(-c2ccc3nc(C(=O)NCc4ccc(F)cc4)cn3c2)cc1 | > 50 |  | 
2 | Nc1ncccc1-c1ccc2nc(C(=O)NCc3ccc(F)cc3)cn2c1 | 25 (≈ 69.2 µM) | 40.8 | 
3 | Cn1cc(-c2ccc3nc(C(=O)NCc4ccc(F)cc4)cn3c2)cn1 | 25 (≈ 71.6 µM) | 36.1 | 
4 | O=C(NC1CCOCC1)c1cn2cc(-c3cnn(CCN4CCOCC4)c3)ccc2n1 | 6.25 (≈ 14.7 µM) | 30.1 | 
5 | CN1CCN(C(=O)c2ccc(-c3ccc4nc(C(=O)NCc5ccco5)cn4c3)cc2)CC1 | 25 (≈ 56.4 µM) | 30.1 | 
6 | O=C(NCc1ccco1)c1cn2cc(-c3cccc4ncccc34)ccc2n1 | 25 (≈ 67.9 µM) | 24.8 | 
7 | O=C(NCc1ccco1)c1cn2cc(-c3cnn(CCN4CCOCC4)c3)ccc2n1 | 12.5 (≈ 29.7 µM) | 34.1 | 
8 | O=C(NCc1ccc(C(F)(F)F)cc1)c1cn2cc(-c3cccc4ncccc34)ccc2n1 | 25 (≈ 56 µM) | 37.8 | 
9 | O=C(NCc1ccc(F)cc1)c1cn2cc(-c3cccc4ncccc34)ccc2n1 | 25 (≈ 63.1 µM) | 28.1 | 
10 | Nc1ncccc1-c1ccc2nc(C(=O)NCc3ccco3)cn2c1 | 25 (≈ 75 µM) | 26.1 | 
11 | CO[C@H]1/C=C/O[C@@]2(C)Oc3c(C)c(O)c4c(O)c(c(/C=N/N5CCN(C)CC5)c(O)c4c3C2=O)NC(=O)/C(C)=C\C=C\[C@H](C)[C@H](O)[C@@H](C)[C@@H](O)[C@@H](C)[C@H](OC(C)=O)[C@@H]1C [RIFAMPIN] | 0.02 (≈ 0.0243 µM) |  | 
12 | NNC(=O)c1ccncc1 [ISONIAZID] | 0.36 (≈ 2.63 µM) |  | 
13 | O=C(NCc1ccc(C(F)(F)F)cc1)c1cn2cc(-c3cnn(CCN4CCOCC4)c3)ccc2n1 | 12.5 (≈ 25.1 µM) | 22.2 | 
14 | Cn1cc(-c2ccc3nc(C(=O)NCc4ccc5c(c4)OCO5)cn3c2)cn1 | 6.25 (≈ 16.6 µM) | 25.6 | 
15 | COc1ccccc1-c1ccc2nc(C(=O)NCc3ccncc3)cn2c1 | 12.5 (≈ 34.9 µM) | 31.6 | 
16 | Cn1cc(-c2ccc3nc(C(=O)NCc4ccco4)cn3c2)cn1 | > 50 |  | 
17 | CCc1nc2ccc(Cl)cn2c1C(=O)NCc1ccc(N2CCC(c3ccc(OC(F)(F)F)cc3)CC2)cc1 [TELACEBEC] |  |  | 2.7 (≈ 1.5 ng/mL)
18 | O=C(NCc1ccncc1)c1cn2cc(-c3ccc(Cl)cc3)ccc2n1 | 6.25 (≈ 17.2 µM) | 26.1 | 
19 | O=C(NC1CC1)c1cn2cc(-c3cnn(CCN4CCOCC4)c3)ccc2n1 | 25 (≈ 65.7 µM) | 29.1 | 
